According to ChEMBL document CHEMBL4665832, “Benzylidene thiazolidinediones: Synthesis, in vitro investigations of antiproliferative mechanisms and in vivo efficacy determination in combination with Imatinib” (Bioorg Med Chem Lett, 2020):

Tests used:
[1] = Cytotoxicity against hepatocytes (unknown origin) assessed as cell growth by MTT assay relative to control; assay type: cell-based, Hepatocyte; set-up: concentration or dose not given beside the values
[2] = system: HOP-62; assay: Antiproliferative activity against human HOP-62 cells assessed as cell growth inhibition; assay type: functional
Procedure, shortened: (§1)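 Cell lines screened for growth inhibition and GI₅₀ derived. Each value is the mean of 3 independent experiments.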

[3] = system: PC-3; assay: Antiproliferative activity against human PC-3 cells assessed as cell growth inhibition; assay type: functional; procedure, shortened: as §1
[4] = system: MCF7; assay: Antiproliferative activity against human MCF7 cells assessed as cell growth inhibition; assay type: functional; procedure, shortened: as §1
[5] = system: K562; assay: Antiproliferative activity against human K562 cells assessed as cell growth inhibition; assay type: functional; procedure, shortened: as §1
[6] = Antiproliferative activity against human GURAV cells assessed as cell growth inhibition; assay type: functional; procedure, shortened: as §1
[7] = system: KB; assay: Antiproliferative activity against human KB cells assessed as cell growth inhibition; assay type: functional; procedure, shortened: as §1
[8] = system: HL-60; assay: Antiproliferative activity against human HL-60 cells assessed as cell growth inhibition; assay type: functional; procedure, shortened: as §1
[9] = system: Jurkat; assay: Antiproliferative activity against human Jurkat cells assessed as cell growth inhibition; assay type: functional; procedure, shortened: as §1
[10] = system: MOLT-4; assay: Antiproliferative activity against human MOLT-4 cells assessed as cell growth inhibition; assay type: functional; procedure, shortened: as §1
[11] = system: U-937; assay: Antiproliferative activity against human U-937 cells assessed as cell growth inhibition; assay type: functional; procedure, shortened: as §1

Structure (SMILES)	GI50 [3] [µM]	GI50 [4] [µM]	GI50 [5] [µM]	GI50 [7] [µM]	GI50 [8] [µM]	GI50 [9] [µM]	GI50 [10] [µM]	GI50 [11] [µM]	viability [1] [%]	GI50 [2] [µM]	GI50 [6] [µM]
CCCCC1=NC2(CCCC2)C(=O)N1NC(=O)COc1ccc(/C=C2\SC(=O)NC2=O)cc1									> 70		
O=C(COc1ccc(/C=C2\SC(=O)NC2=O)cc1)Nc1ncc([N+](=O)[O-])s1									> 70		
O=C(COc1ccc(/C=C2\SC(=O)NC2=O)cc1)Nc1ccccn1									> 70		
O=C1NC(=O)/C(=C/c2ccc(OCC(=O)N3C(=O)c4ccccc4S3(=O)=O)cc2)S1									> 70		
O=C(COc1ccc(/C=C2\SC(=O)NC2=O)cc1)Nc1c(F)cc(Br)cc1F	> 100	57.3	23.1	> 100					> 70	75.2	64.1
COc1cccc2c1C(=O)c1c(O)c3c(c(O)c1C2=O)C[C@@](O)(C(=O)CO)C[C@@H]3O[C@H]1C[C@H](N)[C@H](O)[C@H](C)O1 [DOXORUBICIN]	< 0.1	< 0.1	< 0.1	< 0.1						< 0.1	< 0.1
CCc1ccc(CCOc2ccc(CC3SC(=O)NC3=O)cc2)nc1 (centres undefined) [PIOGLITAZONE]			40.1								
Cc1cc(NC(=O)COc2ccc(/C=C3\SC(=O)NC3=O)cc2)no1									> 70		
Cc1c(NC(=O)COc2ccc(/C=C3\SC(=O)NC3=O)cc2)c(=O)n(-c2ccccc2)n1C									> 70		

Continued, in another order:

GI50 [3] [µM]	GI50 [4] [µM]	GI50 [5] [µM]	GI50 [7] [µM]	GI50 [8] [µM]	GI50 [9] [µM]	GI50 [10] [µM]	GI50 [11] [µM]	Structure (SMILES)	viability [1] [%]	GI50 [2] [µM]	GI50 [6] [µM]
> 100	67.4	16.3	78.6					O=C(COc1ccc(/C=C2\SC(=O)NC2=O)cc1)Nc1ccc(C(F)(F)F)cc1Cl	> 70	> 100	99.3
> 100	61.2	45.8	> 100					Cc1cccc2sc(NC(=O)COc3ccc(/C=C4\SC(=O)NC4=O)cc3)nc12	> 70	> 100	58.7
83.4	51.1	7.4	50.3	52.4	> 100	42.7	46.3	O=C(COc1ccc(/C=C2\SC(=O)NC2=O)cc1)Nc1ccc(Cl)cc1	> 70	36.1	35.6
> 100	66.8	20.7	> 100					Cc1cc(Br)ccc1NC(=O)COc1ccc(/C=C2\SC(=O)NC2=O)cc1	> 70	> 100	69.7
> 100	61.8	19.6	99.6					Cc1ccc(NC(=O)COc2ccc(/C=C3\SC(=O)NC3=O)cc2)cc1Cl	> 70	> 100	71.4
> 100	74.5	17.6	> 100					O=C(COc1ccc(/C=C2\SC(=O)NC2=O)cc1)Nc1ccccc1	> 70	> 100	57
> 100	72.5	29.5	> 100					O=C(COc1ccc(/C=C2\SC(=O)NC2=O)cc1)Nc1ccc([N+](=O)[O-])cc1	> 70	> 100	> 100
86.6	55.1	23.4	32.1					O=C(COc1ccc(/C=C2\SC(=O)NC2=O)cc1)Nc1ccc(Br)cc1	> 70	45.4	54.4
> 100	58.5	20.5	> 100					O=C(COc1ccc(/C=C2\SC(=O)NC2=O)cc1)Nc1cccc([N+](=O)[O-])c1	> 70	> 100	71.5
58.3	28.3	10.7	75					Cc1cccc(NC(=O)COc2ccc(/C=C3\SC(=O)NC3=O)cc2)n1	> 70	81.4	60.9
